{"data": "Published values from different studies", "observed": "enzyme activity", "action": "inhibitor", "KIT": "Mast/stem cell growth factor receptor Kit (KIT, Homo sapiens, UniProt P10721)", "KIT T670I": "Mast/stem cell growth factor receptor Kit (KIT, Homo sapiens, UniProt P10721, T670I)", "note": "Protocols differ between the studies behind these lines."}
{"SMILES": "C=CC(=O)Nc1cc(Nc2nccc(Nc3cc(Cl)c(F)cc3C(C)(C)O)n2)c(OC)cc1N1CC[C@@H](N(C)C)C1", "target": "KIT", "conditions": "1 µM", "inhibition [%]": 2}
{"SMILES": "COc1cc2ncnc(Nc3ccc(Oc4ccccc4)c(C)c3C)c2cc1OC", "target": "KIT T670I", "conditions": "1 µM", "inhibition [%]": -7}
{"SMILES": "CC/C(=N\\NC(=O)NCc1cccc(O)c1)c1ccc(O)c(C)c1O", "target": "Mast/stem cell growth factor receptor Kit (KIT, Homo sapiens, UniProt P10721, V654A)", "conditions": "0.1 µM", "inhibition [%]": -0.5}
{"SMILES": "COc1cc2ncnc(Nc3ccc(Oc4ccccc4)cc3C)c2cc1OC", "target": "KIT T670I", "conditions": "1 µM", "inhibition [%]": -9}
{"SMILES": "CS(=O)(=O)Nc1cccc(-c2csc(NC(=O)CSc3nc4nccnc4c(=O)n3CCc3ccccc3)n2)c1", "target": "KIT", "conditions": "10 µM", "inhibition [%]": -5}
{"SMILES": "CCCS(=O)(=O)Nc1ccc(F)c(C(=O)c2c[nH]c3ncc(-c4ccc(Cl)cc4)cc23)c1F", "target": "KIT", "conditions": "1 µM", "inhibition [%]": "< 20"}
{"SMILES": "CN(C)C1CCN(CC#Cc2nn(C3CCCC3)c3nc(NCc4ccccc4)ncc23)C1 (stereo not shown)", "target": "KIT", "test": "FRET", "conditions": "0.1 µM", "inhibition [%]": 1}
{"SMILES": "O=C(CSc1nc2nccnc2c(=O)n1CCc1ccccc1)Nc1nccs1", "target": "Mast/stem cell growth factor receptor Kit (KIT, Homo sapiens, UniProt P10721, T670I/V559D)", "conditions": "10 µM", "inhibition [%]": 1}
{"SMILES": "CN1CC(Oc2cnc(C#N)cc2-c2ccn3nc(NC(=O)C4CC4)cc3c2)C1", "target": "KIT", "conditions": "1 µM", "inhibition [%]": 4}
{"SMILES": "COc1cc(-c2cc(-c3ccc(N4CCNCC4)cc3)cnc2N)cc(OC)c1OC", "target": "KIT T670I", "conditions": "0.1 µM", "inhibition [%]": 3}
